Source: article PMC4508496 (Theranostics, 2015)
Entries after “also recorded” stand apart in the source; their conditions may differ. * marks the point of attachment. AMC = Cc1cc(=O)oc2cc(N*)ccc12; Boc = CC(C)(C)OC(=O)*

Assays:
[1] = tested on: MDA-MB-468 cells; experiment: MTT assay; type: cell-based, human; conditions: for cells survived (MTT): MDA-MB-468
Outline: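 MDA-MB-468 cells in log phase were seeded at 3 × 10^3 per well and settled 12 h (37 °C, 5% CO2). They were then exposed to the test compound at 25, 50 or 100 µM in medium for 3, 6 or 12 h. MTT (5 mg/mL stock in PBS, pH 7.4) was added for 4 h, and formazan was dissolved in 10% SDS/PBS. Absorbance was read at 570/680 nm. Viability (%) = mean treated absorbance / mean control absorbance × 100.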

[2] = biological target: T1, furin (Homo sapiens, UniProt P09958); experiment: Time course HPLC analysis of furin-controlled condensation; type: biochemical; conditions: 100 µM, 1 nmol/U of furin, 37 °C
Outline: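 The non-radioactive analogue (100 µM) was incubated with furin (1 nmol/U) at 37 °C. Mixtures were analysed by HPLC eluted with CH3CN and water, each containing 0.1% TFA, against the untreated compound in water.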

[3] = Nanoparticle characterisation after furin incubation; type: physicochemical; conditions: 100 μM, furin 1 nmol/U, pH 7.4, 37 °C, 4 h vs before incubation
Outline: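 The non-radioactive analogue (100 µM) was incubated with furin (1 nmol/U) for 4 h at 37 °C. UV-vis spectra were recorded at room temperature. For TEM (200 kV), carbon-coated copper grids were dipped in the suspension, plunged into liquid nitrogen and freeze-dried. SEM was run on the same mixture. One furin unit releases 1 pmol MCA from Boc-RVRR-MCA per minute at 30 °C.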

[4] = biological target: T1, furin; experiment: Michaelis-Menten kinetics of furin cleavage; type: biochemical
[5] = tested on: MDA-MB-468 cells; experiment: Cell permeability of 1-Cold by fluorescence cell imaging; type: cell-based, human; conditions: 100 µM, 37 °C, 0.5 h, fluorescence microscopy
Outline: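 MDA-MB-468 breast adenocarcinoma cells were grown in DMEM with 10% FBS at 37 °C under 5% CO2. Cells (3 × 10^6) were exposed to the test compound (100 µM, 37 °C, 0.5 h) and washed three times with PBS. They were then imaged live on an inverted fluorescence microscope in the DAPI channel, with DIC overlay. The probe emits at 450 nm after intracellular furin-driven condensation.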

[6] = tested on: MDA-MB-468 cells; experiment: Cellular efflux titration; type: cell-based, human; conditions: 120 min efflux
Outline: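 MDA-MB-468 cells (1 million per well) were loaded for 1 h at 37 °C with 4 μCi of the 18F probe plus 0, 5, 25 or 50 μM of its non-radioactive analogue. Medium was then refreshed, marking efflux time 0. At 5–120 min the medium was exchanged and the removed medium was γ-counted. Cells were harvested and counted at 120 min to back-calculate total radioactivity at time 0.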

[7] = tested on: MDA-MB-468 cells; experiment: Cell uptake of 1; type: cell-based, human; conditions: 30 min; 600,000 MDA-MB-468 cells, 1 µCi of 1; γ-counter
Outline: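 MDA-MB-468 cells (600,000 per well) were seeded for 6 h. Medium was then replaced with fresh medium carrying 1 µCi of the 18F-labelled probe per well. Cells and medium were harvested at 5, 10, 20, 30, 60 and 90 min, and radioactivity was counted on a γ-counter.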

[8] = Pharmacokinetic study of 1 in mice after i.v. administration; type: in vivo; conditions: i.v. about 3.0 mCi/kg, n = 5
Outline: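 Mice received the 18F radiotracer intravenously at about 3.0 mCi/kg. Mean plasma concentration–time profiles were fitted to a two-compartment model, from which t1/2, AUC0-t, CLtot, Vd and Cmax were derived.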

[9] = tested on: MDA-MB-468 tumor; experiment: MicroPET tumor uptake in MDA-MB-468 tumor-bearing nude mice; type: in vivo; conditions: for tumor uptake of 1: PET, n = 4
Outline: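 Female BALB/c nude mice (4–8 weeks) received subcutaneous foreleg xenografts of 4 × 10^7 MDA-MB-468 cells in PBS, grown 4–6 weeks. Under isoflurane, mice were randomised to tail-vein dosing: 85 µCi of the 18F probe alone, or the probe plus 20 µmol/kg of its non-radioactive analogue. Ten-minute static PET scans were taken at 10 min to 6 h, reconstructed by 3D OSEM without attenuation or scatter correction. Decay-corrected ROI values were converted assuming 1 g/mL tissue density and divided by administered activity to give %ID/g.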

[10] = biological target: T1, furin; conditions: 30 °C; ref Bachem; cited from earlier work

T1 sequence (P09958 108-595 limits assumed): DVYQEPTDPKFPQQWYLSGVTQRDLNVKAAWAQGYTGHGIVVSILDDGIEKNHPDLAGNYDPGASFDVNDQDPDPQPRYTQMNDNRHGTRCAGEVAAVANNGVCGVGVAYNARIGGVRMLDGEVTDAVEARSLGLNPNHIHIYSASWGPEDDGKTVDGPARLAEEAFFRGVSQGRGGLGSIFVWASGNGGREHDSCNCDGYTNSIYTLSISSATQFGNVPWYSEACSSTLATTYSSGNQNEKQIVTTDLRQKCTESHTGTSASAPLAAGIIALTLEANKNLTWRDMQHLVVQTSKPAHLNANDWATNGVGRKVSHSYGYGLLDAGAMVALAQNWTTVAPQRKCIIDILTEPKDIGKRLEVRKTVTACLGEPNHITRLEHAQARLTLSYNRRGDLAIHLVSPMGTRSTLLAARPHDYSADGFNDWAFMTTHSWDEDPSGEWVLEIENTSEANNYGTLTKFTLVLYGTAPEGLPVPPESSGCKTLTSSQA

CC(=O)N[C@@H](CCCNC(=N)N)C(=O)N[C@H](C(=O)N[C@@H](CCCNC(=N)N)C(=O)N[C@@H](CCCNC(=N)N)C(=O)N[C@@H](CSSC(C)(C)C)C(=O)N[C@@H](CCCCNC(=O)c1ccc(F)cc1)C(=O)Nc1ccc2nc(C#N)sc2c1)C(C)C [1-Cold]
cells survived (MTT) ([1]; 25 µM, 3 h): 110%
cells survived (MTT) ([1]; 25 µM, 12 h): 98%
cells survived (MTT) ([1]; 50 µM, 3 h): 103%
cells survived (MTT) ([1]; 50 µM, 12 h): 105%
cells survived (MTT) ([1]; 100 µM, 3 h): 87%
cells survived (MTT) ([1]; 100 µM, 12 h): 68%
cytotoxicity to MDA-MB-468 cells (MTT), in words ([1]; up to 12 h (abstract: 50 µM)): did not impose cytotoxicity; also recorded: nontoxic
time in which furin-controlled condensation was accomplished [2]: ≤ 2 h
UV-vis absorption at 500-700 nm (light scattering, aggregation) [3]: obvious increase of absorption
Kcat of furin relative to Boc-RVRR-AMC ([4]; calculated, Figure S10): 35 times
Kcat/KM of furin relative to Boc-RVRR-AMC ([4]; calculated, Figure S10): 15 times
binding affinity to furin, fold lower than that of Boc-RVRR-AMC ([4]; from KM values): 2.4 fold
cell permeability (intracellular fluorescence) [5]: good cell permeability

Acetyl-Arg-Val-Arg-Arg-Cys(StBu)-Lys(^18F-FB)-CBT [compound 1]
initial radioactivity retained after cell efflux ([6]; 4 μCi of 1 alone, 1 h pre-incubation 37 °C, 1 million cells): 13.1 ± 1.2%
initial radioactivity retained after cell efflux ([6]; 4 μCi of 1 co-incubated with 5 μM 1-Cold): 20.3 ± 4.2%
initial radioactivity retained after cell efflux ([6]; 4 μCi of 1 co-incubated with 25 μM 1-Cold): 28.5 ± 1.4%
initial radioactivity retained after cell efflux ([6]; 4 μCi of 1 co-incubated with 50 μM 1-Cold): 32.1 ± 0.9%
cellular uptake (plateau) [7]: 20.4 % of total radioactivity
Cmax [8]: 7.471 mCi L^-1
mean AUC0-t [8]: 452.2 min mCi L^-1
tumor uptake ratio (Co-injected/1 alone) ([9]; 10 min p.i.): 2.5
tumor uptake of 1 ([9]; 10 min p.i., 85 µCi 1 alone): 1.02 ± 0.19 % ID/g
tumor uptake of 1 ([9]; 10 min p.i., co-injected 85 µCi 1 + 20 µmol/kg 1-Cold): 2.52 ± 0.95 % ID/g
tumor uptake ratio (Co-injected/1 alone) ([9]; 30 min p.i.): 3.6
tumor uptake of 1 ([9]; 30 min p.i., 85 µCi 1 alone): 1.12 ± 0.08 % ID/g
tumor uptake of 1 ([9]; 30 min p.i., co-injected 85 µCi 1 + 20 µmol/kg 1-Cold): 4.08 ± 0.48 % ID/g
tumor uptake ratio (Co-injected/1 alone) ([9]; 60 min p.i.): 6.4
tumor uptake of 1 ([9]; 60 min p.i., 85 µCi 1 alone): 0.52 ± 0.18 % ID/g
tumor uptake of 1 ([9]; 60 min p.i., co-injected 85 µCi 1 + 20 µmol/kg 1-Cold): 3.31 ± 1.22 % ID/g
tumor uptake ratio (Co-injected/1 alone) ([9]; 120 min p.i.): 7.9
tumor uptake of 1 ([9]; 120 min p.i., co-injected 85 µCi 1 + 20 µmol/kg 1-Cold): 2.27 ± 1.86 % ID/g
tumor uptake of 1 ([9]; 240 min p.i., 85 µCi 1 alone): 0.19 ± 0.03 % ID/g
tumor uptake of 1 ([9]; 240 min p.i., co-injected 85 µCi 1 + 20 µmol/kg 1-Cold): 1.55 ± 1.75 % ID/g
tumor uptake ratio (Co-injected/1 alone) ([9]; 360 min p.i.): 6.5
tumor uptake of 1 ([9]; 360 min p.i., 85 µCi 1 alone): 0.19 ± 0.05 % ID/g
tumor uptake of 1 ([9]; 360 min p.i., co-injected 85 µCi 1 + 20 µmol/kg 1-Cold): 1.28 ± 1.07 % ID/g

Boc-RVRR-{AMC} [Boc-RVRR-AMC]
speed of furin cleavage of commercial substrate [10]: 1 pmol/U per min
